# NR3A LBD binder = binders of NR3A ligand-binding domain, primary screen, biophysical, differential scanning fluorimetry, uHTS | 2.5% of 340,000 active | Glutamate receptor ionotropic, NMDA 3A (GRIN3A) ligand-binding domain | NR3A LBD differential scanning fluorimetry, Tm shift; 0% = protein alone, 100% = glycine-bound protein | Tm shift relative to glycine control, % at 25 µM | AID 1259313, 2017;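 active = melting temperature shift of at least 10% of the positive control shift, at one fixed dose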
# FGF22 binding = binders of human FGF22 protein, primary screen, FGF22 synaptogenesis inhibitor project, biophysical, thermal shift, single point; Fibroblast growth factor 22 (Homo sapiens), Q9HCT0; recombinant FGF22 thermal shift, SYPRO orange fluorescence; percent of sucrose octasulfate shift, DMSO zero; activity (Tm shift, normalised), % at 9.99 µM; 1.5% of 340,000 active;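 active = mean Tm shift, scaled 0 neutral to 100 positive control, at about 1.3% or above, every replicate too, limit read from the data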
# Target sequence (Q9HCT0 whole entry, looked up): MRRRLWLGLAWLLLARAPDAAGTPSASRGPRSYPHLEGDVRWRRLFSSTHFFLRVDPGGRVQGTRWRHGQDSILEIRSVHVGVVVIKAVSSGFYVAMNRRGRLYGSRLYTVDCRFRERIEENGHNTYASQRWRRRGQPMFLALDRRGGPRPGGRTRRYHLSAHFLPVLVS
# EBNA-1 inhibitor = EBNA-1 DNA-binding inhibitors, primary screen, biochemical, fluorescence polarization | inhibition, % at 14.8 µM | 0.34% of 300,000 active | AID 1950, 2009; in the data active = inhibition above about 28%
# FID counter = compounds displacing fluorescent DNA intercalator, primary screen, artefact control for HCV NS3 helicase inhibitor project, biochemical, FID fluorescence | 0.17% of 290,000 active | inhibition, % at 7.9 µM | DNA fluorescent intercalator displacement | AID 1845, 2009; in the data active = inhibition above about 37%;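 note: 0% = vehicle and 100% = reference compound; higher means more ethidium bromide displaced from hairpin DNA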
# ZTA counter = blocks Epstein-Barr virus ZTA, an EBNA-1 counter-screen; 0.15% of 320,000 active; AID 2234; ZTA-DNA binding, fluorescence polarization; inhibition, % at 11 µM; P03206; in the data active = inhibition above about 33%
# Target sequence (P03206 whole entry, looked up): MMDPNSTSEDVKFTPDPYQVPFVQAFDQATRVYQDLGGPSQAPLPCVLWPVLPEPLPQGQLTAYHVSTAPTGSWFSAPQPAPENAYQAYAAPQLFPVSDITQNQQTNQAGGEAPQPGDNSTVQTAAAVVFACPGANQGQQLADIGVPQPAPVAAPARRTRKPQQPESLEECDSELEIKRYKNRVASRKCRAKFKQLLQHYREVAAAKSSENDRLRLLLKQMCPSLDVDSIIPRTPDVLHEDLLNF
# HCV NS3 hel inh = inhibitors of HCV NS3 helicase, primary screen, biochemical, Cy5 molecular beacon fluorescence | Hepatitis C virus NS3 helicase | inhibition, % at 10.9 µM | 0.56% of 290,000 active | AID 1800, 2009 | NS3 helicase DNA unwinding;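 active = inhibition above the mean of all tested compounds plus 3 SD, set per campaign, cut at about 35% in these data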;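 note: 0% = DMSO wells and 100% = thioflavine S control wells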
#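 System: Hepatitis C virus NS3 helicase domain fragment enzyme | Reagent: Annealed dual-labelled DNA beacon duplex, ATP-started | Compound dosing: 10.9 µM single point, 0.8% DMSO | Incubation: 1 h reaction at 25 °C, ATP-initiated | Technique: Cy5 fluorescence | Evaluation: Percent inhibition from t60/t0 fluorescence ratio | Benchmarks: Low DMSO, high thioflavine S at 110 µM | Replication: Singlicate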
# * marks the source's active call; other numbers are inactive results; · = no result shown. This is a sample that favours compounds with a hit; in the whole collection about 3.6% have one here.
SMILES,NR3A LBD binder,FGF22 binding,EBNA-1 inhibitor,FID counter,ZTA counter,HCV NS3 hel inh
C[C@@H]1CCCCO[C@H](CN(C)Cc2ccc3c(c2)OCO3)[C@H](C)CN([C@H](C)CO)C(=O)c2cc(NS(=O)(=O)c3cccs3)ccc2O1,·,0,·,·,·,·
Clc1nc(Nc2ccccc2)nc(Nc2ccccc2)n1,18*,·,4,-12,-10,7
Cc1noc(C)c1NC(=O)Nc1ccc2c(c1)C(=O)N([C@@H](C)CO)C[C@H](C)[C@H](CN(C)Cc1ccncc1)OCCCC[C@@H](C)O2,·,0,·,·,·,·
CC(C)NC(=O)Nc1ccc2c(c1)C(=O)N([C@H](C)CO)C[C@@H](C)[C@H](CN(C)CC1CCCCC1)OCCCC[C@H](C)O2,·,0,·,·,·,·
COc1cccc(C=Nc2ccc(N3CCOCC3)cc2)c1O,0,0,11,2,2,14
Cc1ccc(/C=C\c2nccc3c2[nH]c2ccccc23)cc1,14*,1,4,7,-18,-12
COc1ccc(NS(=O)(=O)c2ccc(O)c(C(=O)OCC(=O)Nc3ccc4c(c3)OCCO4)c2)cc1,19*,·,-6,-40,-11,23
COc1ccc(OC)c(-c2csc(NC(=O)COC(=O)c3ccc(NC(=O)CC#N)cc3)n2)c1,13*,·,·,·,8,·
O=C(CC(F)(F)F)N1C[C@@H]2[C@H](c3ccccc31)[C@@H](CO)N2C(=O)Cc1cccnc1,·,0,·,·,·,·
O=C(NC(=O)c1cccc(F)c1)Nc1nc(-c2ccc(F)cc2)cc(C(F)(F)F)n1,1,44*,-5,-4,5,-8
COc1ccc(C#Cc2ccc([C@@H]3[C@@H](CO)N4CCCCN(Cc5ccncc5)C[C@@H]34)cc2)cc1,·,0,·,·,·,·
COc1cccc(Nc2nc3ccccc3nc2NS(=O)(=O)c2cccs2)c1,21*,·,16,-24,9,1
COc1cccc(NC(=O)N2C[C@@H](O)COC[C@@H]3O[C@H](CC(=O)NC4Cc5ccccc5C4)CC[C@H]32)c1,·,0,·,·,·,·
COc1ccc(/C=N/NC(=S)Nc2ccccc2)cc1COc1ccc(Br)cc1,11*,0,2,-8,11,10
Cc1ccc(C(=O)/C=C/c2c[nH]c3ccccc23)cc1,28*,0,8,-3,15,-7
COc1cc(/C=N/NC(=O)CC2(C)OCCO2)cc(Br)c1O,37*,·,-3,-7,-5,1
O=C(CCN=C1NS(=O)(=O)c2ccccc21)OCC(=O)c1ccccc1,-1,0,1,·,7,·
CC(C)C[C@@H](CN1CCCC1CN1C(=S)NC[C@@H]1Cc1ccc(O)cc1)N1C[C@H](Cc2ccccc2)N(CC2CCCCCC2)C1=S (stereo not given in full),12*,0,·,·,·,·
CCCCNS(=O)(=O)c1ccc2nc(SCC(=O)Nc3cccc(F)c3)[nH]c2c1,17*,·,-5,-14,1,-3
C[C@@H]1CN([C@H](C)CO)C(=O)c2cc(NC(=O)Nc3ccc(C(F)(F)F)cc3)ccc2O[C@@H](C)CCCCO[C@H]1CN(C)C(=O)Nc1ccc(F)cc1,·,1.4*,·,·,·,·
O=C1/C(=C/c2ccco2)CCc2ccccc21,14*,0,11,-11,-2,33
Cc1ccc(OCc2nnc(SCC(=O)N3CCOCC3)n2C)cc1,16*,·,-6,-13,-7,2
O=C(NC1CCCCC1)N[C@@H]1C=C[C@H](CC(=O)N2CCOCC2)O[C@@H]1CO,·,0,·,·,·,·
O=C(CCn1c2c(c3ccccc31)CCCC2)NNC(=O)c1ccc([N+](=O)[O-])cc1,2,0,7,6,-3,7
COc1ccc2c3c([nH]c2c1)[C@@H](CO)N(C(=O)c1ccc(F)cc1)CC31CN(S(=O)(=O)c2cccs2)C1,·,0,·,·,·,·
SMILES,NR3A LBD binder,FGF22 binding,EBNA-1 inhibitor,FID counter,ZTA counter,HCV NS3 hel inh
COc1ccc(NC(=O)N[C@H]2CC[C@H](CCNC(=O)CN3CCOCC3)O[C@H]2CO)cc1,·,0,·,·,·,·
CCN1CCC(O)(/C=C/c2ccc(C(C)C)cc2)C(C(=O)/C=C/c2ccc(C(C)C)cc2)C1 (stereo not given),24*,-1,·,·,·,·
O=C(C[C@H]1C=C[C@H](NC(=O)NC2CCCCC2)[C@@H](CO)O1)NCc1ccccc1,·,0,·,·,·,·
Cc1ccc(S(=O)(=O)N(C)C[C@H]2Oc3c(NC(=O)Nc4c(C)noc4C)cccc3C(=O)N([C@@H](C)CO)C[C@H]2C)cc1,·,0,·,·,·,·
CC=Cc1ccc2n(c1=O)C[C@H]1[C@H](CO)[C@@H](C(=O)N3CCCCC3)N(CC3CC3)[C@@H]21 (mixture of isomers),·,0,·,·,·,·
CCn1c(CCl)nc2cc(S(=O)(=O)N3CCOCC3)ccc21,0,43*,·,·,·,·
CO[C@@H](CN(C)S(=O)(=O)c1ccc(C)cc1)[C@H](C)CN(Cc1ccccc1Cl)[C@@H](C)CO,·,0,·,·,·,·
O=C(Nc1ccc2c(c1)OCO2)c1ccc(Br)s1,21*,·,2,4,3,10
COc1ccc(NC(=O)CN(C)C(=O)/C=C/c2cn(-c3ccccc3)nc2-c2ccc(F)cc2)cc1,10*,0,4,·,-1,·
Cc1c(C(c2cccc([N+](=O)[O-])c2O)c2c(C)n(C)n(-c3ccccc3)c2=O)c(=O)n(-c2ccccc2)n1C,3,·,2,-16,1,13
CN(C)c1ccc(NC(=O)Nc2ccc3snnc3c2)cc1,36*,·,7,12,2,5
CN=C1CC(SC)=C1c1ccc(C)cc1,19*,·,-2,2,2,1
Cc1occc1C(=O)N/N=C/c1c[nH]c2ccccc12,13*,0,-6,0,1,-1
CCCC(c1nnnn1CCOC)N1CCN(Cc2ccccc2)CC1 (stereo not given),0,·,-1,11,-24,-1
COC(=O)Nc1ccc(S(=O)(=O)N2CCC(C(=O)N3CCC(C)CC3)CC2)cc1,0,0,-1,-25,-24,12
CCCC(=O)Oc1ccc(N(C(=O)CCC)S(=O)(=O)c2cccs2)cc1,-2,43*,-8,-25,0,-3
O=C1c2ccccc2CCC12OC2c1ccc([N+](=O)[O-])cc1 (stereo not given),·,44*,·,·,·,·
CCCNC(=O)C[C@@H]1CC[C@@H]2[C@H](COc3ccc(NC(=O)COC)cc3C(=O)N2C)O1,·,0,·,·,·,·

# High-throughput results deposited in PubChem BioAssay by several laboratories.
